Measured values published in ChEMBL document CHEMBL1125894, “Dual-action cephalosporins: cephalosporin 3'-quaternary ammonium quinolones” (1991).
Values after ≈ are worked out from the molar mass of the structure shown.

Columns and labels:
[1] = tested on: Serratia marcescens; assay: In vitro antibacterial activity against Serratia marcescens SM; assay type: functional
Outline: (§1)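 Serial 2-fold dilutions in the NCCLS broth microdilution method for aerobic nonfastidious organisms, with an 18-h incubation. The value is reported as the minimum inhibitory concentration (MIC).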

[2] = tested on: Pseudomonas aeruginosa; assay: In vivo activity in murine against Pseudomonas aeruginosa 5712 infection after sc administration.; assay type: functional; conditions: Pseudomonas aeruginosa, sc; read-out: ED50
Outline: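 Mouse protection test in CD1 Swiss albino mice (18–20 g) infected intraperitoneally with 0.5 mL of diluted P. aeruginosa suspension. Mice received 1.0 mL subcutaneously at the neck base within 5 min of infection and a second treatment 3 h after infection. Doses ranged from 0.05 to 250 mg/kg, with six mice per group. ED50 was calculated by the Reed–Muench method.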

[3] = tested on: Streptococcus pyogenes; assay: In vitro antibacterial activity against Streptococcus pyogenes 4; assay type: functional
Outline: (§2)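 Broth macrodilution with serial 2-fold dilutions in cation-supplemented Mueller-Hinton broth containing 10% goat serum. The value is reported as the MIC.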

[4] = biological target: T1, Penicillin-binding protein 1B (Escherichia coli K-12) (UniProt P02919); assay: Concentration required for 90% inhibition against 90 kDa penicillin-binding protein 1b binding using [14C]-Pen G as the radioligand.
T1 sequence (whole entry): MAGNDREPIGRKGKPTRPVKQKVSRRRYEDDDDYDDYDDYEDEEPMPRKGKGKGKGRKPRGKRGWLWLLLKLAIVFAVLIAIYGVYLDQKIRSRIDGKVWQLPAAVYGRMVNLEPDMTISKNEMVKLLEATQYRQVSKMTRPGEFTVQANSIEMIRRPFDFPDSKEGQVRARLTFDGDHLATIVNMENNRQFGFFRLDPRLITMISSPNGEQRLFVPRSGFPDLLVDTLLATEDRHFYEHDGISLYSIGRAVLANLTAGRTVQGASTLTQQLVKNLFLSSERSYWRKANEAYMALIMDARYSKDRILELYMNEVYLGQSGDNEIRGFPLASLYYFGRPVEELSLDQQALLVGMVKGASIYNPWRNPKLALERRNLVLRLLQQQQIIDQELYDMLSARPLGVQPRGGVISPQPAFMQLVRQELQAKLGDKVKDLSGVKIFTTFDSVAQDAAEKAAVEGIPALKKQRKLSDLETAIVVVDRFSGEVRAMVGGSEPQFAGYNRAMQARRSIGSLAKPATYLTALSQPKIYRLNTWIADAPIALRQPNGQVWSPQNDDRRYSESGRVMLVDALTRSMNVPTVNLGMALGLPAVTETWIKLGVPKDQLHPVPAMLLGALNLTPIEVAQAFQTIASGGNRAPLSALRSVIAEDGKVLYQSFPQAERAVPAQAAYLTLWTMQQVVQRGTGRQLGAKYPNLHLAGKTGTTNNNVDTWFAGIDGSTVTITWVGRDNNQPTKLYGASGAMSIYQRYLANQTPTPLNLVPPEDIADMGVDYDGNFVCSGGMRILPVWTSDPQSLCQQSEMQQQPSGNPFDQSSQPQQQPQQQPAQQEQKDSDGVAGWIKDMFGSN
Outline: (§3)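 Solubilized membranes from sonicated E. coli DC-0 were used. PBP binding was measured as inhibition of [14C]penicillin G binding to each PBP.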

[5] = tested on: Escherichia coli; assay: Antibacterial activity against Escherichia coli DC-O; assay type: functional; outline: as §1
[6] = biological target: T2, Penicillin-binding protein 1A (Escherichia coli K-12) (UniProt P02918); assay: Concentration required for 90% inhibition against 90 kDa penicillin-binding protein 1a binding using [14C]-Pen G as the radioligand.; outline: as §3
T2 sequence (whole entry): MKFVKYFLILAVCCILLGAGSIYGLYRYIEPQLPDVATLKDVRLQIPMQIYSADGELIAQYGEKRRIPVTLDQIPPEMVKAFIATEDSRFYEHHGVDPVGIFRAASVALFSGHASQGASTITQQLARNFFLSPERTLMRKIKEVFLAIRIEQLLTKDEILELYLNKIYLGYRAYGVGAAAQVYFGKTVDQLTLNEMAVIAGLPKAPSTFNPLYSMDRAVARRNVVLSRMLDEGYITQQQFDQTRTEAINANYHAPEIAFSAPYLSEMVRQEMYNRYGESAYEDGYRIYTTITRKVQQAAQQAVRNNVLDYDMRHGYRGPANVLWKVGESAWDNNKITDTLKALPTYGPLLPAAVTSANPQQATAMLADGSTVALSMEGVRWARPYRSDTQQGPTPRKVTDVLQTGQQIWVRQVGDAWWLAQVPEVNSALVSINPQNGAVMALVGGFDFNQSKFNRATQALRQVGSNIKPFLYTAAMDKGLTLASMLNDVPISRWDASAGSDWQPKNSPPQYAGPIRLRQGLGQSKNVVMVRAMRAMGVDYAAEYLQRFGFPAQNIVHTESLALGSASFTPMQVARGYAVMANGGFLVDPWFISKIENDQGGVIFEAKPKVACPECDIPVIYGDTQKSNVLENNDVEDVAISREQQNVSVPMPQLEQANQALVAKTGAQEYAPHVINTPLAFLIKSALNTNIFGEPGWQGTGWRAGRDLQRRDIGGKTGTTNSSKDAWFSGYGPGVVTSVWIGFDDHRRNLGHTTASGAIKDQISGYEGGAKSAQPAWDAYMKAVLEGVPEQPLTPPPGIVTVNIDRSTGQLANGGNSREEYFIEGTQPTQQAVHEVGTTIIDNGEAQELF

[7] = tested on: Streptococcus pyogenes; assay: In vivo activity in murine against Streptococcus pyogenes 4 infection after sc administration.; assay type: functional
Outline: (§4)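 Mouse protection test in CD1 Swiss albino mice (18–20 g). Mice were infected intraperitoneally with 0.5 mL of a diluted bacterial suspension, then treated within 5 min with one 1.0 mL subcutaneous dose at the dorsal base of the neck. Doses ranged from 0.05 to 250 mg/kg, with six mice per group. ED50 was calculated by the Reed–Muench method.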

[8] = tested on: Klebsiella pneumoniae; assay: In vitro antibacterial activity against Klebsiella pneumoniae A; assay type: functional; outline: as §1
[9] = tested on: Escherichia coli; assay: In vitro antibacterial activity against Escherichia coli 257; assay type: functional; outline: as §1
[10] = tested on: Staphylococcus aureus; assay: In vitro antibacterial activity against Staphylococcus aureus Smith(MS); assay type: functional
Outline: (§5)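 Staphylococci were tested by the standard agar dilution procedure using serial 2-fold dilutions of agent. The value is reported as the MIC.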

[11] = tested on: Escherichia coli; assay: Concentration required for 90% inhibition against 60 kDa penicillin-binding protein 3 binding using [14C]-Pen G as the radioligand.; outline: as §3
[12] = tested on: Streptococcus pneumoniae; assay: In vivo activity in murine against Streptococcus pneumoniae 6301 infection after sc administration.; assay type: functional; outline: as §4
[13] = tested on: Serratia marcescens; assay: In vivo activity in murine against Serratia marcescens SM infection after sc administration.; assay type: functional; outline: as §4
[14] = tested on: Staphylococcus aureus; assay: In vitro antibacterial activity against Staphylococcus aureus 95(MR); assay type: functional; outline: as §5
[15] = tested on: Citrobacter freundii; assay: In vitro antibacterial activity against Citrobacter freundii BS 16; assay type: functional; outline: as §1
[16] = tested on: Enterobacter cloacae; assay: In vitro antibacterial activity against Enterobacter cloacae 5699; assay type: functional; outline: as §1
[17] = tested on: Streptococcus pneumoniae; assay: In vitro antibacterial activity against Streptococcus pneumoniae 6301; assay type: functional; outline: as §2
[18] = tested on: Escherichia coli; assay: In vivo activity in murine against Escherichia coli 257 infection after sc administration.; assay type: functional; conditions: Escherichia coli, sc; read-out: ED50; outline: as §4
[19] = tested on: Pseudomonas aeruginosa; assay: In vitro antibacterial activity against Pseudomonas aeruginosa 5712; assay type: functional; outline: as §1
[20] = biological target: T3, Peptidoglycan D,D-transpeptidase MrdA (Escherichia coli K-12) (UniProt P0AD65); assay: Concentration required for 90% inhibition against 66 kDa penicillin-binding protein 2 binding using [14C]-Pen G as the radioligand.; outline: as §3
T3 sequence (whole entry): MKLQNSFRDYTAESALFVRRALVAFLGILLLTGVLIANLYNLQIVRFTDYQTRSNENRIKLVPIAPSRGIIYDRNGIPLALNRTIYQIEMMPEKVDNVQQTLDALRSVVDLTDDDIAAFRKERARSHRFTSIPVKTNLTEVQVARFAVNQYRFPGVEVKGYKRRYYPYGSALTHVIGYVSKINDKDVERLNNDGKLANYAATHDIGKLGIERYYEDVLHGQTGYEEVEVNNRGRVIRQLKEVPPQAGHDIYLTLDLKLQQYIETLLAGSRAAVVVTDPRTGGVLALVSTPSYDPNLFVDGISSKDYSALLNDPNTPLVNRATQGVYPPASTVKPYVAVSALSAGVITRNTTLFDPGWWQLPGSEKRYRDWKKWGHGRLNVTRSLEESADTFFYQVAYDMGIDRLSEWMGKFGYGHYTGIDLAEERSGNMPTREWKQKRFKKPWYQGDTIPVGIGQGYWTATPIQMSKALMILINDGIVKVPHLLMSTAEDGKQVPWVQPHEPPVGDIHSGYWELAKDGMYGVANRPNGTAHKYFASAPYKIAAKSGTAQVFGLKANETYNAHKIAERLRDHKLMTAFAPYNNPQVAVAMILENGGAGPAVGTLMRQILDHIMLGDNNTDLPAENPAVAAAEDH

[21] = tested on: Enterobacter cloacae; assay: In vitro antibacterial activity against Enterobacter cloacae P99; assay type: functional; outline: as §1

| MIC [1] [µg/mL] | MIC [3] [µg/mL] | MIC [8] [µg/mL] | MIC [9] [µg/mL] | MIC [10] [µg/mL] | MIC [14] [µg/mL] | MIC [15] [µg/mL] | MIC [16] [µg/mL] | MIC [17] [µg/mL] | MIC [19] [µg/mL] | MIC [21] [µg/mL] | SMILES | further results |
| --- | --- | --- | --- | --- | --- | --- | --- | --- | --- | --- | --- | --- |
| 1 (≈ 1.31 µM) | 0.125 (≈ 0.163 µM) | 0.5 (≈ 0.654 µM) | 0.125 (≈ 0.163 µM) | 4 (≈ 5.23 µM) | 4 (≈ 5.23 µM) | 2 (≈ 2.62 µM) | 0.5 (≈ 0.654 µM) | 0.063 (≈ 0.0824 µM) | 32 (≈ 41.8 µM) | 0.5 (≈ 0.654 µM) | CO/N=C(\C(=O)N[C@@H]1C(=O)N2C(C(=O)[O-])=C(C[N+]3(C)CCN(c4c(F)cc5c(=O)c(C(=O)O)cn(CCF)c5c4F)CC3)CS[C@H]12)c1csc(N)n1 | ED50 [2]: > 250 mg/kg; Concentration [4]: > 100 µg/mL; MIC [5]: 0.2 µg/mL (≈ 0.262 µM); Concentration [6]: > 100 µg/mL; ED50 [7]: < 5 mg/kg; Concentration [11]: 0.1 µg/mL; ED50 [12]: 12 mg/kg; ED50 [13]: 10 mg/kg; ED50 [18]: < 0.5 mg/kg; Concentration [20]: 100 µg/mL |
| > 128 | 0.031 (≈ 0.0593 µM) | 32 (≈ 61.2 µM) | 32 (≈ 61.2 µM) | 0.063 (≈ 0.121 µM) | 128 (≈ 245 µM) | > 128 | 64 (≈ 122 µM) | 0.125 (≈ 0.239 µM) | > 128 | > 128 | C[N+]1(CC2=C(C(=O)[O-])N3C(=O)[C@@H](NC(=O)COc4ccccc4)[C@H]3SC2)CCN(c2ccccc2)CC1 |  |
